# Assay outcomes deposited in PubChem BioAssay by several laboratories.
# A selection: hits, their analogues and other compounds. The true share with any hit is near 2.4%.
# Tb MetRS inh = T. brucei MetRS inhibitors, primary screen, biochemical, luminescence. AID 624268, 2012. inhibition, % at 11.9 µM. purified T. brucei MetRS, ATP depletion, Kinase-Glo luminescence. methionyl-tRNA synthetase (Trypanosoma brucei brucei). 360,000 compounds, 0.4% hits;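 active = inhibition above a per-plate cutoff of the control wells' mean inhibition plus 3 SD, cut at about 5.5% in these data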;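 also: 0% = DMSO wells median and 100% = median of wells with control inhibitor compound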
#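 Dosing: 11.9 µM compound single dose, 0.9% DMSO; Assay system: purified T. brucei MetRS enzyme; Measured by: Kinase-Glo luciferase luminescence reporting remaining unconsumed ATP; Schedule: 15 min plus 2 h at 25 °C.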
# MC4R antag cAMP = MC4R antagonists of cAMP signaling, primary screen, cell-based, TR-FRET, antagonist arm of biased-ligand search | MC4R-expressing cells, MTII-stimulated cAMP, LANCE TR-FRET | inhibition, % at 6.5 µM | 360,000 compounds, 0.48% hits;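 active = inhibition above its plate's cutoff, the mean of tested wells on that plate plus 3 SD, cut at about 29% in these data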;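 also: 0% = Melanotan II alone and 100% = Melanotan II plus saturating MCL0020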
# Target sequence (P32245 whole entry, looked up): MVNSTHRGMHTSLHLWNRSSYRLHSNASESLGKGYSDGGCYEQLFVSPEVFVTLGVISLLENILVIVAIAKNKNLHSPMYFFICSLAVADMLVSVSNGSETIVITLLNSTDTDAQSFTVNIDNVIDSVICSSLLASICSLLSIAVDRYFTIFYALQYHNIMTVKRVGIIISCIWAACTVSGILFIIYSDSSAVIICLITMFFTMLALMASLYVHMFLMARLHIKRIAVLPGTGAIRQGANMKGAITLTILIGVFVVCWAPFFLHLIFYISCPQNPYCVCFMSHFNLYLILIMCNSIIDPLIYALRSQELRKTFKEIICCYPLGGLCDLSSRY
#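 Assay system: U2OS-MC4R stable cell line; Also added: Melanotan II; Technique: Eu-cAMP/anti-cAMP TR-FRET, emission 671 nm; Times: 30-min compound, 1-h challenge, 1-h detection, room temperature.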
# aDG glyco act = activators of alpha-DG glycosylation, primary screen, uHTS, Pro5-aDG cells, AlphaScreen; alpha-DG glycosylation AlphaScreen (IIH6); 0% Pro5, 100% B10-LARGE cell signal; activation, % at 10 µM; 360,000 compounds, 0.22% hits; AID 624168, 2012;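 active = activation of at least 8% versus controls, or a plate z-score of at least 8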;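 also: Pro5 are CHO cells carrying HIG-tagged alpha-DG that lacks glycosylation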
# H9c2 TAG inh = inhibitors of triacylglycerol accumulation, primary screen, cell-based, uHTS, fluorescence, H9c2. H9c2 cells, Nile Red lipid (TAG) fluorescence; cells loaded with 200 µM oleic acid. inhibition, % at 12.5 µM. 230,000 compounds, 0.66% hits. AID 651582, 2012;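 active = pattern-corrected inhibition of lipid staining of at least 50% with the nuclear-stain viability signal not falling by more than 50%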;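 also: 0% = DMSO wells and 100% = triacsin C control wells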
# MC4R barr agon = MC4R agonists recruiting beta-arrestin, primary screen, cell-based, luminescence, agonist arm of biased-ligand search; Melanocortin receptor 4 (Homo sapiens), P32245; U2OS MC4R beta-arrestin complementation; percent of melanotan II response, DMSO zero; activation, % at 8.9 µM; 360,000 compounds, 0.98% hits;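 active = activation above a per-plate cutoff, the mean activation of sample wells on that plate plus 3 SD, cut at about 8% in these data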
# NTR1 ag = agonists of human NTR1, primary screen, imaging, U2OS cells, beta-arrestin-GFP, high content; 330,000 compounds, 0.17% hits; Neurotensin receptor type 1 (Homo sapiens), P30989; activation, % at 20 µM; AID 493036, 2011; NTR1-U2OS beta-arrestin-GFP spot imaging, agonist mode;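 active = activation at or above 40% of the spot to cytoplasm intensity ratio, with at least 20 cells analyzed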;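 also: 0% = DMSO without peptide and 100% = 100 nM NTR1 peptide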
# H9c2 TAG conf = triacylglycerol accumulation inhibitors, retest, confirmation, cell-based, single concentration, Nile Red fluorescence, H9c2; shares compounds with H9c2 TAG inh; H9c2 lipid accumulation; cells loaded with 200 µM oleic acid; inhibition, % at 12.5 µM; 990 compounds, 71% hits;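 active = mean inhibition across replicates of 40% or more; inactive = mean inhibition below 40%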;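 also: plate controls were DMSO only wells for no effect and Triacsin C treated wells for full effect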
# An asterisk follows results filed as active; / = no result shown.
SMILES,Tb MetRS inh,MC4R antag cAMP,aDG glyco act,H9c2 TAG inh,MC4R barr agon,NTR1 ag,H9c2 TAG conf
Cc1csc(=O)n1CCC(=O)OCC(=O)NCc1ccccc1,0,-6,0,20,-1,/,/
CCCCNC(=O)C(=O)Nc1ccc2c(c1)N(S(=O)(=O)c1cccs1)CCC2,0,-7,0,60*,-2,/,54*
O=[N+]([O-])c1cc(S(=O)(=O)Nc2cccc(Cl)c2)ccc1N/N=C/c1ccc(N2CCOCC2)cc1,0,-4,0,80*,-2,2,79*
O=C1c2cccc(-c3ccc(C(F)(F)F)cc3)c2C2CC=CCN12 (configuration not stated),0,/,0,/,/,/,/
CC(C)(C)OC(=O)N1CCN(C(c2ccnc3ccccc23)c2nnnn2-c2ccc3c(c2)OCCO3)CC1 (configuration not stated),-1,/,0,/,/,/,/
CCN(CC)CCn1c(SCC(=O)Nc2cccc(OC)c2)nc2c(sc3ccccc32)c1=O,0,2,2,52*,2,4,54*
CSc1ccc(C2=C/C(=C3/SC(=S)NC3=O)c3ccccc3O2)cc1,0,-2,0,59*,0,/,58*
COC(=O)[C@]12CCCCC=C1N(CCC1=CCCCC1)C(=O)[C@H](CC(=O)NCCCN1CCCC1=O)C2,0,/,0,/,/,/,/
CCn1c(SCC(=O)Nc2nc(-c3ccc(C)cc3)cs2)nnc1-c1ccccc1O,0,5,1,80*,0,25,68*
CNC(=O)CSc1nc2cc(S(=O)(=O)Nc3ccccc3OC)ccc2o1,0,6,0,/,1,0,/
O=C1NC[C@H](CCCCN2C[C@H](Cc3ccc(O)cc3)N(CCc3ccc(O)cc3)C(=O)C2=O)N(CCc2ccc(O)cc2)C1=O,0,/,0,/,/,/,/
COc1ccc(C(C(=O)NC(C)(C)C)n2c(=O)c(-c3cc4ccccc4[nH]3)nc3ccccc32)cc1 (configuration not stated),0,/,2,/,/,/,/
CC(=O)Nc1ccc(NC(=O)CNC(=O)c2sc3ccccc3c2Cl)cc1,0,5,0,12,0,1,/
O=C(CSc1nnc(CCc2nc3ccccc3[nH]2)n1-c1ccccc1)NCc1ccco1,1,3,0,-17,0,3,/
CCOc1ccc(Cc2nnc(SCC(=O)Nc3ccccc3)n(N)c2=O)cc1,0,6,0,50*,2,3,68*
O=C(C(=O)N1CCC(Cc2ccccc2)CC1)c1ccccc1,0,/,0,/,/,/,/
CCC(C)(C)NC(=O)C(c1ccc(C)cc1)N(Cc1ccco1)C(=O)CCC(=O)Nc1nccs1 (configuration not stated),-1,-1,0,66*,-1,1,65*
COc1cc(/C=C2/NC(=O)N(Cc3ccccc3F)C2=O)ccc1O,0,12,0,59*,0,4,63*
O=C(c1ccc(S(=O)(=O)NCc2ccco2)cc1)N1CCN(c2ccc(F)cc2)CC1,0,-4,1,-4,-1,1,/
COc1cccc(Nc2nc(C(N)Cc3ccc(F)cc3)cs2)n1 (configuration not stated),0,-10,3,20,5,/,/
N#Cc1cc(-c2ccccc2)oc1NC(=O)c1ccccc1,0,12,0,25,0,2,/
